# Assay results published in ChEMBL document CHEMBL3259673, “Campechic acids A and B: anti-invasive polyether polyketides from a soil-derived Streptomyces” (J Nat Prod, 2014).
# The source made the active and inactive calls. The calls are words filed in the database; no cut-off is given here.
# What was measured:
# Candida albicans = assay: Antimicrobial activity against Candida albicans IFO1594 after 20 hrs; type: functional, organism-based
# In short: (§1)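 Broth microdilution. Overnight cultures (20 h, 30 °C, shaken) centrifuged and resuspended in saline at 1 × 10^5 cells/mL, diluted 1:10 into medium with sample in DMSO. C. albicans in yeast nitrogen base + 2% glucose, 30 °C. E. coli in Mueller Hinton broth, 37 °C. Growth read as A650 after 20 h. MIC reported.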
# Micrococcus luteus = assay: Antimicrobial activity against Micrococcus luteus ATCC 9343 after 20 hrs; type: functional; conditions: ATCC 9343, 20 h
# In short: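 Micrococcus luteus was grown 20 h at 30 °C with shaking, then pelleted and suspended in saline at 1 × 10^5 cells/mL. It was then mixed 1:10 with Mueller Hinton broth plus compound in DMSO.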
# [1] = Antiinvasive activity against mouse 26-L5 cells after 6 to 8 hrs by matrigel assay; type: functional, cell-based
# In short: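 Transwell chambers with 8.0-μm polycarbonate filters coated with Matrigel/fibronectin were used. Cells were fixed in methanol and stained with H&E. Non-invaded cells were swabbed off, and cells on the lower surface were counted in five fields per well. IC50 reported.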
# Escherichia coli = assay: Antimicrobial activity against Escherichia coli NIH-JC2 after 20 hrs; type: functional, organism-based; in short: as §1
# [2] = Selectivity index, ratio of IC50 for cytotoxicity against mouse 26-L5 cells to IC50 for antiinvasive activity against mouse 26-L5 cells; type: toxicity, cell-based; conditions: read-out: Ratio IC50
# [3] = Cytotoxicity against mouse 26-L5 cells after 24 hrs by crystal violet staining assay; type: cell-based
# In short: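 Colon 26-L5 cells (5 × 10^3/well) were seeded in RPMI with 1% FCS and graded compound concentrations. They were incubated 24 h at 37 °C under 5% CO2, washed with PBS and fixed in 20% formalin. Cells were stained 30 min with crystal violet, the dye was eluted in 30% acetic acid and A590 was read. IC50 reported.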
Structure (SMILES),Activity (Candida albicans),MIC (Micrococcus luteus),IC50 [1],Activity (Escherichia coli),selectivity ratio [2],IC50 [3]
CC[C@@H](C[C@@H](C)C[C@H](C)C[C@H](C)C(=O)O)C(=O)/C=C(\O)[C@H](C)C[C@H](C)C/C=C/[C@H](C)[C@@H](O)CC1CCC(C)(C2CCC(C)([C@@H](C)O)O2)O1 (stereo partly specified),inactive,6.25 µg/mL,5.5 nM,inactive,73,
C[C@H](C/C=C/[C@H](C)[C@@H](O)CC1CCC(C)(C2CCC(C)([C@@H](C)O)O2)O1)C[C@@H](C)/C(O)=C/C(=O)[C@@H](C)C[C@@H](C)C[C@H](C)C[C@H](C)C(=O)O (stereo partly specified),inactive,6.25 µg/mL,300 nM,inactive,15,4500 nM
